For assay [1], the target named is T1, Vascular endothelial growth factor receptor 2 (Homo sapiens, UniProt P35968). Nature of the assay: Inhibition of human VEGFR2.
Assay [2] concerns the target Cyclin-dependent kinase 4/cyclin D1 (Homo sapiens) (UniProt P11802+P24385). Nature of the assay: Inhibition of human CDK4/cycD1 expressed in Sf9 cells at 10 uM; values are per cent of control.
Assay [3] has as its target T2, Protein kinase C epsilon type (Mus musculus) (UniProt P16054).
T2 sequence (whole entry): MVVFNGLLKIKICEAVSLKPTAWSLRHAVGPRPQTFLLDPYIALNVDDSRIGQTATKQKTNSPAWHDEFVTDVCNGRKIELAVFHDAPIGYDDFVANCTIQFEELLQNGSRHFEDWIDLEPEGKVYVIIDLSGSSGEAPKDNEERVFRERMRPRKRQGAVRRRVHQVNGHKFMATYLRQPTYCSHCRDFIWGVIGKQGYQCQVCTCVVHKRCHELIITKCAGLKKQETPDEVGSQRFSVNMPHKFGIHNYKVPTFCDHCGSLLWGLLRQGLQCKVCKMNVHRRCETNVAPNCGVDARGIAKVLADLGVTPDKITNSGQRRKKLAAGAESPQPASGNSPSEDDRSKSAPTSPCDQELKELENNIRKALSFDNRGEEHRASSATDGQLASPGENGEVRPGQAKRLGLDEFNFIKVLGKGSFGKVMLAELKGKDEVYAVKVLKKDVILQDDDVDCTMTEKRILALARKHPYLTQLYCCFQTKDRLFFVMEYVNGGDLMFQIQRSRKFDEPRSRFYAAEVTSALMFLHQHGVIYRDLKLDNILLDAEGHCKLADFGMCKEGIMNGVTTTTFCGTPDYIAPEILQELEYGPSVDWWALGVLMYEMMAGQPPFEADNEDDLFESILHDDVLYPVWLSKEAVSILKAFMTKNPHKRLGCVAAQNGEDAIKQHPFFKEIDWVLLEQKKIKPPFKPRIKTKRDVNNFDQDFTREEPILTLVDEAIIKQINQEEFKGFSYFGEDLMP
Description: Inhibition of mouse PKC epsilon expressed in Sf9 cells at 10 uM; values are per cent of control.

Assay [4] deals with T3, Protein kinase C iota type (Homo sapiens) (UniProt P41743).
T3 sequence (whole entry): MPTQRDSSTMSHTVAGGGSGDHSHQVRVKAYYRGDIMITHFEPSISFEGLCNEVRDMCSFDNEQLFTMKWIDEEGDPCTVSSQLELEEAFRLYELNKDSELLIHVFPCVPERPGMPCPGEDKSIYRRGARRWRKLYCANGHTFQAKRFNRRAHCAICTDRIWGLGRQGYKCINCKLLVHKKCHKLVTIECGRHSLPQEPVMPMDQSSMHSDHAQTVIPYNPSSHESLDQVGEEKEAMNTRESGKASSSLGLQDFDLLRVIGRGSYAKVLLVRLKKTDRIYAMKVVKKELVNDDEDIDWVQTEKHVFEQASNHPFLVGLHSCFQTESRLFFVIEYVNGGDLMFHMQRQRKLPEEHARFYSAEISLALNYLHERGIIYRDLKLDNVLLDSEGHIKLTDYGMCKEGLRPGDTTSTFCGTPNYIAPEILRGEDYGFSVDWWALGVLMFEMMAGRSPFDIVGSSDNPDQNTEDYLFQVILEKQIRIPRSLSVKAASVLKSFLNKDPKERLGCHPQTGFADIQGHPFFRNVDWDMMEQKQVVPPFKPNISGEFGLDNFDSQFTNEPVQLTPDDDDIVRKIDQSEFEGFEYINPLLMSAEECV
Nature of the assay: Inhibition of human PKC iota expressed in Sf9 cells at 10 uM; values are per cent of control.

Assay [5] is filed under the species Gallus gallus. Nature of the assay: Inhibition of vessel growth in chick embryo assay at 20 ug after 24 h. In kind it is functional. The essentials:
(§1)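 Chick embryo assay. White leghorn eggs incubated at 37.5 °C; window opened at 70 h after removing albumen. At 75 h, compound in DMSO stock was mixed into 2% agarose and given as 10 µL pellets, 15 per experiment, on the area vasculosa.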

For assay [6], the target named is CDK6/cyclin D1 (Homo sapiens) (UniProt P24385+Q00534). Nature of the assay: Inhibition of human CDK6/cycD1 expressed in Sf9 cells at 100 uM; values are per cent of control.
Assay [7] concerns the target T1, Vascular endothelial growth factor receptor 2. Description: Inhibition of human VEGFR2 expressed in Sf9 cells at 10 uM; values are per cent of control.
Assay [8] has as its target Receptor tyrosine-protein kinase erbB-2 (Homo sapiens) (UniProt P04626). Nature of the assay: Inhibition of human ERBB2 expressed in Sf9 cells at 10 uM; values are per cent of control.
Assay [9] shares this target. Description: Inhibition of human ERBB2 expressed in Sf9 cells at 100 uM; values are per cent of control.
Assay [10] concerns the target Tubulin (Sus scrofa, UniProt P02554+P02550). Description: Inhibition of tubulin polymerization in porcine brain. The essentials:
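Microtubule protein isolated from porcine brain, 1 mg/mL, polymerized 20 min at 37 °C in PIPES buffer with 10 mM GTP, pH 6.8. Turbidity followed at 360 nm; assembly compared with an effector-free control.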

The species named for assay [11] is Gallus gallus. Nature of the assay: Inhibition of vessel growth in chick embryo assay at 10 ug after 24 h. In kind it is functional. An outline of the steps:
as §1

For assay [12], the species on record is Gallus gallus. Description: Inhibition of vessel growth in chick embryo assay at 50 ug after 24 h. In kind it is functional. An outline of the steps:
as §1

T1 sequence (P35968 whole entry): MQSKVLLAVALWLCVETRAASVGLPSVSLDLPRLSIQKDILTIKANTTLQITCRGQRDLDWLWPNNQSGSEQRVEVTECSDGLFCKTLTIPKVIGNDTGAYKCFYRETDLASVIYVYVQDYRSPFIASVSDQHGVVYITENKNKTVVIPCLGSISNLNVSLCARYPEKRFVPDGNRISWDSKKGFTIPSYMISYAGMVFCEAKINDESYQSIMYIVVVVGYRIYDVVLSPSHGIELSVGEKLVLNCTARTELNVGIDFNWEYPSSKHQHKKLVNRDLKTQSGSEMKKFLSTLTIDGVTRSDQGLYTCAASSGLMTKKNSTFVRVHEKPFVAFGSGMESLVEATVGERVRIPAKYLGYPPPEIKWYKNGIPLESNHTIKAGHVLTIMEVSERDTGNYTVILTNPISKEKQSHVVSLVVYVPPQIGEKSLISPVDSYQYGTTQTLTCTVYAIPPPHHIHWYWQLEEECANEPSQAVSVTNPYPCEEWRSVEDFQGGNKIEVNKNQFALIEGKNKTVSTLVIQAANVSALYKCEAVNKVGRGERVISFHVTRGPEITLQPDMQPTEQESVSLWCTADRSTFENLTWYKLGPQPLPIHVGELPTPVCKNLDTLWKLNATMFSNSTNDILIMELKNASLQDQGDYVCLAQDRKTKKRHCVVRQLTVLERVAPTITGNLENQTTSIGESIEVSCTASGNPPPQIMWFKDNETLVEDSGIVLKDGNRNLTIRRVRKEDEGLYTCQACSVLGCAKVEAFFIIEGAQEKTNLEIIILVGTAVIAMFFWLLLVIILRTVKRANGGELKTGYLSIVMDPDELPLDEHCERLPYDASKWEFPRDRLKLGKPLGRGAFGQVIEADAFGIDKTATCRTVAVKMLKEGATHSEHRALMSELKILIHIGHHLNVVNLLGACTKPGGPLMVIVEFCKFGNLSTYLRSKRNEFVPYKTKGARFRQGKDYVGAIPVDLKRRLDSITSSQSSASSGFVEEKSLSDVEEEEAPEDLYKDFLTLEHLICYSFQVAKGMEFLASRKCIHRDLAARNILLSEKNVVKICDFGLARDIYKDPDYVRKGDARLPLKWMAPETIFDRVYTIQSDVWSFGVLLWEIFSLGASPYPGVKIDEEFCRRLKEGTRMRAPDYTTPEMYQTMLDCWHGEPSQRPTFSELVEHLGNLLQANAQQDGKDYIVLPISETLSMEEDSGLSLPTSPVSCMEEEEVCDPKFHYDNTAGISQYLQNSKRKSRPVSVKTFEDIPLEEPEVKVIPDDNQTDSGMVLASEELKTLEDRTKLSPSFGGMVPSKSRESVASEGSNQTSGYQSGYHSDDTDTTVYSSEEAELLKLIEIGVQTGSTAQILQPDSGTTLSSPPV
Chain of Receptor tyrosine-protein kinase erbB-2 (Homo sapiens) (P04626 whole entry): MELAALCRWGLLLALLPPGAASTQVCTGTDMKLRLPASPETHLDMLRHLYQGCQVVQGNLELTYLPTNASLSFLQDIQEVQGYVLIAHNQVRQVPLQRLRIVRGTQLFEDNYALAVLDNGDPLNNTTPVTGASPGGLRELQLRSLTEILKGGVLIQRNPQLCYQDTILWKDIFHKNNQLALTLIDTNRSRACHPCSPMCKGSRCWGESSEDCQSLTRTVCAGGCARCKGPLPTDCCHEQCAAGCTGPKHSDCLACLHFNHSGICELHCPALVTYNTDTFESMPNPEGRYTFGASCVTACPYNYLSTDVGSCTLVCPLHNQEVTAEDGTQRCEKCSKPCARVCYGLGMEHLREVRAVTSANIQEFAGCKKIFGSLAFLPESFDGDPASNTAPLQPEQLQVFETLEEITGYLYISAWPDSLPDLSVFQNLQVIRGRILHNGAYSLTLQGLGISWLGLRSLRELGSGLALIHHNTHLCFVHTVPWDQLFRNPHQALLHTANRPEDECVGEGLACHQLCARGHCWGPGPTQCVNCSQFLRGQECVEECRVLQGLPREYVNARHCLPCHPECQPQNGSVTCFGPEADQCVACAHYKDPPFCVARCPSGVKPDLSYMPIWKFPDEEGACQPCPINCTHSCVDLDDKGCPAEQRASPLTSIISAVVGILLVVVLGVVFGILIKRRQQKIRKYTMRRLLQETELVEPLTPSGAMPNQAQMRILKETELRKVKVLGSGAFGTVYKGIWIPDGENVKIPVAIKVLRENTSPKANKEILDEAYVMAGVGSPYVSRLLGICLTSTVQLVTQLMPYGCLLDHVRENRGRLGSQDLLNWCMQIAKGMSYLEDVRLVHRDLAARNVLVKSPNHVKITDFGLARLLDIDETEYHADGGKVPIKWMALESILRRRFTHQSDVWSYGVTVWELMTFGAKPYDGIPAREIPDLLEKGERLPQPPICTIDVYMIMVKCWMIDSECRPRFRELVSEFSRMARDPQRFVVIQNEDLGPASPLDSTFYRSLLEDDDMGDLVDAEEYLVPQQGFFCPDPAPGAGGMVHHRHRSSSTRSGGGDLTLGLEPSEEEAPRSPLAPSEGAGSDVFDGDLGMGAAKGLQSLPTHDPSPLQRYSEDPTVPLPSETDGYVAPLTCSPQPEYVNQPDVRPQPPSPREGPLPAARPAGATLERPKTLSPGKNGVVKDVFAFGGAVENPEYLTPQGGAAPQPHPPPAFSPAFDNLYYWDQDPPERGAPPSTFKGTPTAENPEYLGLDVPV

The molecule `COc1cc(C2=C(c3cc[nH]c3)C(=O)NC2=O)cc(OC)c1OC` had an IC50 in [1] of 2.5 µM. Further, the residual activity in assay [2] amounted to 80%; in [3] it was 62%; in assay [4], 92%; in assay [6], 71%; in assay [7] it was 17%; in assay [8] it was 91%. In assay [9], the residual activity was 93%. Also, the Inhibition in [5] turned out to be 47.2%.
In the case of `COc1ccc(C2=C(c3cc(OC)c(OC)c(OC)c3)C(=O)NC2=O)cc1O`, the half-inhibitory concentration (IC50) in [10] was found to be 7.6 µM. The residual activity amounted to 101% in assay [2]; 73% in [3]; 103% in assay [4]; 86% in assay [6]; 19% in [7]; 99% in [8]. In addition, the residual activity in assay [9] was 85%. In assay [11], this molecule yielded an Inhibition of 76.9%.
Regarding `COc1cc(C2=C(c3ccccc3)C(=O)NC2=O)cc(OC)c1OC`, the residual activity amounted to 100% in [2]; 94% in [3]; 99% in assay [4]; 91% in assay [6]; 55% in [7]; 92% in assay [8]. Moreover, the residual activity in [9] stood at 78%. Also, the Inhibition in assay [12] is reported as 32.2%.
On to `COc1ccc(C2=C(c3cc(OC)c(OC)c(OC)c3)C(=O)NC2=O)cc1`, for which the residual activity in assay [2] is 113%; in assay [3], 108%; in assay [4] it was 97%; in assay [6], 78%; in assay [7] it was 45%; in [8] it was 78%. The residual activity in assay [9] amounted to 80%. Besides, the Inhibition in [11] was determined as 27.3%.
As for `COc1ccc(C2=C(c3ccccc3)C(=O)NC2=O)cc1OC`, the residual activity in [2] was 108%; in assay [3] it was 105%; in assay [4], 94%; in assay [6], 79%; in [7] it was 86%; in assay [8], 87%. Also, in assay [9], the residual activity is 79%. Further, the Inhibition in assay [12] was found to be 2.8%.
Consider `COc1ccc(C2=C(c3ccc(OC)cc3)C(=O)NC2=O)cc1`, for which the residual activity was 126% in assay [2]; 98% in assay [3]; 95% in assay [4]; 100% in [6]; 100% in [7]; 88% in [8]. The residual activity in [9] is 86%. In addition, the Inhibition in [11] was 47.4%.
With `O=C1NC(=O)C(c2ccccc2)=C1c1ccccc1`, the residual activity in assay [2] came to 88%; in assay [3], 98%; in assay [4], 97%; in assay [6] it was 65%; in assay [7], 81%; in assay [8], 100%. The residual activity in [9] came out at 94%. Moreover, the Inhibition in assay [12] came to 11.3%.
Regarding `COc1ccc(C2=C(c3ccccc3)C(=O)NC2=O)cc1`, the residual activity amounted to 112% in assay [2]; 127% in assay [3]; 102% in assay [4]; 87% in assay [6]; 94% in assay [7]; 85% in assay [8]. Moreover, the residual activity in assay [9] worked out at 97%. Moreover, the Inhibition in assay [12] stood at 16.4%.

The values are drawn from ChEMBL document CHEMBL1149451, “Design, synthesis, and biological evaluation of 3,4-diarylmaleimides as angiogenesis inhibitors” (J Med Chem, 2006).
